Published values of several laboratories.
pIC50: −log10 of the molar value.
Read-out: cell growth or viability

| SMILES | cell line | technique | time | pIC50 |
| --- | --- | --- | --- | --- |
| COc1cccc2c1C(=O)c1c(O)c3c(c(O)c1C2=O)C[C@@](O)(C(=O)CO)C[C@@H]3O[C@H]1C[C@H](N)[C@H](O)[C@H](C)O1 | RPE-1 | MTT | – | 4.65 |
| FC(F)(F)c1ccc(C(c2c[nH]c3ccccc23)c2c[nH]c3ccccc23)cc1 | U2OS | ATP luminescence | 22 h | 4.90 |
| O=C(Nc1cc(OCCN2CCCC2)c2ccccc2n1)c1cc(OCc2ccc(F)cc2)cc(C(=O)Nc2cc(OCCN3CCCC3)c3ccccc3n2)n1 | U2OS | ATP luminescence | 72 h | 5.24 |
| COc1cc(Nc2nccc(-c3cnn4nc(OC)ccc34)n2)cc(C(F)(F)F)c1 | U2OS | ATP luminescence | – | 6.41 |
| COC(=O)c1ccc(-n2nc(SC)nc2N)cc1 | RPE-1 | MTT | – | 4.43 |
| COc1cc(C(=O)Nc2cc(OC)c3ccccc3n2)nc(C(=O)Nc2cc(OC)c3ccccc3n2)c1 | U2OS | ATP luminescence | 72 h | < 4.40 |
| N[C@@H](CC(=O)N1CCN(C(c2ccc(F)cc2)c2ccc(F)cc2)CC1)C(=O)N1Cc2ccccc2C1 | HEL | ATP luminescence | 48 h | 4.50 |
| COc1cc(/C=N/c2nc(SC)nn2-c2ccc(C(=O)O)cc2)ccc1O | RPE-1 | MTT | – | 4.53 |
| CC(C)[C@H](N)C(=O)N1CCC[C@H]1B(O)O | SKM-1 | ATP luminescence | 48 h | 7.36 |
| NCCOc1cc(C(=O)Nc2cc(OCCN3CCCC3)c3ccccc3n2)nc(C(=O)Nc2cc(OCCN3CCCC3)c3ccccc3n2)c1 | U2OS | ATP luminescence | 72 h | 6.70 |
| CC(C)C[C@H](NC(=O)[C@H](Cc1ccccc1)NC(=O)c1cnccn1)B(O)O | U2OS | ATP luminescence | – | 7.96 |
| COc1ccc(O)c(/C=N/c2nc(Oc3ccccc3)nn2-c2ccc(C(=O)O)cc2)c1 | RPE-1 | MTT | – | 4.48 |
| CN(C)CCCOc1cc(NC(=O)c2cc(Cl)cc(C(=O)Nc3cc(OCCCN(C)C)c4ccccc4n3)n2)nc2ccccc12 | U2OS | ATP luminescence | 72 h | 5.74 |
| COc1cc(-c2ncn(/C=C\C(=O)OC(C)C)n2)cc(C(F)(F)F)c1 | SKM-1 | – | 72 h | 7.10 |
| NCCOc1cc(NC(=O)c2cccc(C(=O)Nc3cc(OCCN)c4ccccc4n3)n2)nc2ccccc12 | U2OS | ATP luminescence | 72 h | 6.15 |
| Cc1ccc(C(=O)Nc2ccc(Oc3cc4cnn(C)c4cc3-c3cn[nH]c3)c(F)c2)c(=O)n1-c1ccc(F)cc1 | Hs746T | ATP luminescence | – | 7.47 |
| NCCCOc1cc(NC(=O)c2cc(Cl)cc(C(=O)Nc3cc(OCCCN)c4ccccc4n3)n2)nc2ccccc12 | U2OS | ATP luminescence | 72 h | 6.52 |
| COC(=O)C(C)n1c(C=O)ccc1CO (stereo not shown) | Hepa-1c1c7 | crystal violet | 48 h | < 4.00 |
| Cc1ccc(O)c(/C=N/c2nc(Oc3ccccc3)nn2-c2ccc(C(=O)O)cc2)c1 | RPE-1 | MTT | – | 4.47 |
| CC[C@@H](C)[C@H](N)C(=O)N1Cc2ccccc2C1 | NB-4 | ATP luminescence | 48 h | 5.82 |
| CSc1nc(/N=C/c2cc(Br)ccc2O)n(-c2ccc(C(=O)O)cc2)n1 | RPE-1 | MTT | – | 4.42 |
| NCCOc1cc(NC(=O)c2cc(OCc3c[nH]nn3)cc(C(=O)Nc3cc(OCCN)c4ccccc4n3)n2)nc2ccccc12 | U2OS | ATP luminescence | 72 h | < 4.40 |
